According to ChEMBL document CHEMBL1135463 (J Med Chem, 2002):
Converted amounts (≈) assume the structure as drawn. The source made the active and inactive calls. No cut-off for these calls is given here.

Experiments:
Micrococcus luteus [1] = test: the minimum inhibitory concentration (MIC) that inhibits all visible growth of the Micrococcus luteus (bacteria); assay type: functional
Procedure, shortened: (§1)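 Broth microdilution following NCCLS reference methods (M7-A4 for aerobic bacteria, the yeast broth dilution standard for fungi). MIC is the lowest compound concentration giving optically clear wells, with no visible growth of the test organism.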

P388 [2] = test: In vitro inhibition of P388 (murine leukemia) cell proliferation.; assay type: functional; settings: Mus musculus, read-out: ED50 (the source's name)
BXPC-3 = test: In vitro growth inhibition of BXPC-3 (human pancreatic adenocarcinoma) cell line.; assay type: functional
Candida albicans = test: The minimum inhibitory concentration (MIC) that inhibits all visible growth of the Candida albicans (fungus) at 64 ug/mL; NI is no inhibition; assay type: functional, organism-based; procedure, shortened: as §1
Cryptococcus neoformans [3] = test: Minimum inhibitory concentration (MIC) that inhibits all visible growth of the Cryptococcus neoformans (fungus); assay type: functional; procedure, shortened: as §1
DU-145 = test: In vitro growth inhibition of DU-145 (human prostate carcinoma) cell line.; assay type: functional
Enterobacter cloacae = test: The minimum inhibitory concentration (MIC) that inhibits all visible growth of the Enterobacter cloacae (bacteria) at 64 ug/mL; NI is no inhibition; assay type: functional, organism-based; procedure, shortened: as §1
Enterococcus faecalis [4] = test: the minimum inhibitory concentration (MIC) that inhibits all visible growth of the Enterococcus faecalis (bacteria) at 64 ug/mL; NI is no inhibition; assay type: functional, organism-based; procedure, shortened: as §1
Escherichia coli = test: The minimum inhibitory concentration (MIC) that inhibits all visible growth of the Escherichia coli (bacteria) at 64 ug/mL; NI is no inhibition; assay type: functional, organism-based; procedure, shortened: as §1
Enterococcus faecalis [5] = test: The minimum inhibitory concentration (MIC) that inhibits all visible growth of the Enterococcus faecalis (bacteria) at 64 ug/mL; NI is no inhibition; assay type: functional, organism-based; procedure, shortened: as §1
KM-20L2 [6] = test: In vitro growth inhibition of KM20L2 cell line.; assay type: functional; settings: Homo sapiens
Micrococcus luteus [7] = test: the minimum inhibitory concentration (MIC) that inhibits all visible growth of the Micrococcus luteus (bacteria) at 64 ug/mL; NI is no inhibition; assay type: functional, organism-based; procedure, shortened: as §1
[8] = In vitro growth inhibition of NCI-H460 (human non-small cell lung carcinoma) cell line.; assay type: functional
Neisseria gonorrhoeae [9] = test: The minimum inhibitory concentration (MIC) that inhibits all visible growth of the Neisseria gonorrhoeae (bacteria); value may range from (16 -32); assay type: functional; procedure, shortened: as §1
SF-268 [10] = test: In vitro growth inhibition of central nervous system SF-268 cell line.; assay type: functional; settings: Homo sapiens
Staphylococcus aureus = test: The minimum inhibitory concentration (MIC) that inhibits all visible growth of the Staphylococcus aureus (bacteria) at 64 ug/mL; NI is no inhibition; assay type: functional, organism-based; procedure, shortened: as §1
[11] = tested on: Stenotrophomonas maltophilia; test: The minimum inhibitory concentration (MIC) that inhibits all visible growth of the Stenotrophomonas maltophilia (bacteria) at 64 ug/mL; NI is no inhibition; assay type: functional, organism-based; procedure, shortened: as §1
Streptococcus pneumoniae [12] = test: The minimum inhibitory concentration (MIC) that inhibits all visible growth of the Streptococcus pneumoniae (bacteria); MIC may range from (32 - 64); assay type: functional; procedure, shortened: as §1
MCF7 = test: Cell growth inhibition of breast MCF-7 cells, expressed as 50% reduction in the net protein increase; assay type: functional; settings: Homo sapiens
KM-20L2 [13] = test: Cell growth inhibition of colon KM20L2 cells, expressed as 50% reduction in the net protein increase; assay type: functional; settings: Homo sapiens
Procedure, shortened: (§2)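 Human tumour lines kept in 5% FBS/RPMI-1640, plated and incubated 24 h before compound dilutions were added. Exposure 48 h, then TCA fixation, washing and sulforhodamine B staining, with optical density read on a plate reader. GI50 is the concentration giving a 50% reduction in net protein increase, calculated from the OD data.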

NCI-H460 = test: Cell growth inhibition of lung-NSC NCI-H460 cells, expressed as 50% reduction in the net protein increase; assay type: functional; settings: Homo sapiens; procedure, shortened: as §2
P388 [14] = test: Evaluated for cell growth inhibition of the mouse leukemia P388 cells in 10% horse serum/Fisher media; assay type: functional; settings: read-out: ED50 (the source's name)
Procedure, shortened: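 Murine P388 leukaemia cells grown in 10% horse serum/Fisher medium, incubated 24 h, then compound dilutions added. After 48 h, cells counted on a Coulter Z1 particle counter and the ED50 for growth inhibition calculated.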

SF-268 [15] = test: Cell growth inhibition of central nervous system (CNS) SF-268 cells, expressed as 50% reduction in the net protein increase; assay type: functional; settings: Homo sapiens; procedure, shortened: as §2
Tubulin = Tubulin (Bos taurus, UniProt Q6B856+Q862L2+Q862F3); test: Inhibition of tubulin polymerization reported as IC50; assay type: functional
Procedure, shortened: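 Tubulin at 10 µM with a range of drug concentrations. Extent of assembly read after 20 min at 30 °C. IC50 taken from the concentration needed to halve assembly.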

Tubulin (Bos taurus) [16] = target: T1, Tubulin (Bos taurus) (UniProt Q6B856+Q862L2+Q862F3); test: Inhibition of radiolabeled [3H]colchicine binding to tubulin at a concentration of 2 uM of the compound; assay type: protein assay
Procedure, shortened: (§3)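 [3H]colchicine 5.0 µM incubated with tubulin 1.0 µM plus inhibitor at the stated level, 10 min at 37 °C, then colchicine binding measured. Reported as percent inhibition.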

Tubulin (Bos taurus) [17] = target: T1, Tubulin (Bos taurus); test: Inhibition of radiolabeled [3H]colchicine binding to tubulin at a concentration of 5 uM of the compound; assay type: protein assay; procedure, shortened: as §3
Cryptococcus neoformans [18] = test: Minimum inhibitory concentration (MIC) that inhibits all visible growth of the Cryptococcus neoformans (fungus) at 64 ug/mL; NI is no inhibition; assay type: functional, organism-based; procedure, shortened: as §1
Micrococcus luteus [19] = test: The minimum inhibitory concentration (MIC) that inhibits all visible growth of the Micrococcus luteus (bacteria) at 64 ug/mL; NI is no inhibition; assay type: functional, organism-based; procedure, shortened: as §1
Neisseria gonorrhoeae [20] = test: The minimum inhibitory concentration (MIC) that inhibits all visible growth of the Neisseria gonorrhoeae (bacteria); assay type: functional; procedure, shortened: as §1
Streptococcus pneumoniae [21] = test: The minimum inhibitory concentration (MIC) that inhibits all visible growth of the Streptococcus pneumoniae (bacteria); assay type: functional; procedure, shortened: as §1
Neisseria gonorrhoeae [22] = test: The minimum inhibitory concentration (MIC) that inhibits all visible growth of the Neisseria gonorrhoeae (bacteria); value may ranges from (32 - 64); assay type: functional; procedure, shortened: as §1

| SMILES | EC50 (P388 [2]) [µg/mL] | GI50 (BXPC-3) [µg/mL] | MIC (Candida albicans) | GI50 (DU-145) [µg/mL] | MIC (Enterobacter cloacae) | MIC (Escherichia coli) | MIC (Enterococcus faecalis [5]) | GI50 (KM-20L2 [6]) [µg/mL] | GI50 [8] [µg/mL] | GI50 (SF-268 [10]) [µg/mL] | MIC (Staphylococcus aureus) | MIC [11] | GI50 (MCF7) [µg/mL] | also measured |
| --- | --- | --- | --- | --- | --- | --- | --- | --- | --- | --- | --- | --- | --- | --- |
| COc1ccc(/C=C/c2cc(O)cc(OC)c2)cc1 | 31.5 (≈ 123 µM) |  |  |  |  |  |  |  |  |  |  |  |  | MIC (Micrococcus luteus [1]): 16 µg/mL (≈ 62.4 µM) |
| COc1ccc(C(=O)c2cc(O)cc(OC)c2)cc1 | 13.4 (≈ 51.9 µM) | 15 (≈ 58.1 µM) | inactive | 12.6 (≈ 48.8 µM) | inactive | inactive | inactive | 16.2 (≈ 62.7 µM) | 10.3 (≈ 39.9 µM) | 13.9 (≈ 53.8 µM) | inactive | inactive | 14.2 (≈ 55 µM) | MIC (Cryptococcus neoformans [3]): 64 µg/mL (≈ 248 µM); MIC (Enterococcus faecalis [4]): inactive; MIC (Micrococcus luteus [7]): inactive; MIC (Neisseria gonorrhoeae [9]): 32 µg/mL (≈ 124 µM); MIC (Streptococcus pneumoniae [12]): 64 µg/mL (≈ 248 µM) |
| COc1ccc(/C=C\c2cc(O)cc(OC)c2)cc1 | 3.82 (≈ 14.9 µM) |  |  |  |  |  |  |  | 0.72 (≈ 2.81 µM) |  |  |  |  |  |
| COc1ccc(/C=C/c2cc(O)cc(O)c2)cc1 [RESVERATROL 4'-METHYL ETHER] | 28.9 (≈ 119 µM) | 6.3 (≈ 26 µM) |  | 2.7 (≈ 11.1 µM) |  |  |  | 3.8 (≈ 15.7 µM) | 6.8 (≈ 28.1 µM) | 3.1 (≈ 12.8 µM) |  |  | 3.4 (≈ 14 µM) |  |
| COc1ccc(C(O)c2cc(OC)cc(OC)c2)cc1 (stereo unspecified) | 20.2 (≈ 73.6 µM) | 16.1 (≈ 58.7 µM) |  | 23.2 (≈ 84.6 µM) |  |  |  | 21 (≈ 76.6 µM) | 21.7 (≈ 79.1 µM) | 23.3 (≈ 84.9 µM) |  |  |  |  |
| COc1ccc(C(=O)c2cc(OC)c(OC)c(OC)c2)cc1O [PHENSTATIN] |  |  |  |  |  |  |  |  |  |  |  |  |  | GI50 (KM-20L2 [13]): 0.04 µg/mL (≈ 0.126 µM); GI50 (NCI-H460): 5.7 ng/mL (≈ 0.0179 µM); EC50 (P388 [14]): 3.3 ng/mL (≈ 0.0104 µM); GI50 (SF-268 [15]): 0.052 µg/mL (≈ 0.163 µM); IC50 (Tubulin): 1100 nM; inhibition (Tubulin (Bos taurus) [16]): 73%; inhibition (Tubulin (Bos taurus) [17]): 85% |
| COc1cc(O)cc(C(=O)c2ccc(O)cc2)c1 | 26.2 (≈ 107 µM) | 21.7 (≈ 88.8 µM) | inactive | 16.5 (≈ 67.6 µM) | inactive | inactive | inactive | 31.6 (≈ 129 µM) | 12.1 (≈ 49.5 µM) | 26.4 (≈ 108 µM) | inactive | inactive | 26.8 (≈ 110 µM) | MIC (Cryptococcus neoformans [18]): inactive; MIC (Micrococcus luteus [19]): inactive; MIC (Neisseria gonorrhoeae [20]): 32 µg/mL (≈ 131 µM); MIC (Streptococcus pneumoniae [21]): 64 µg/mL (≈ 262 µM) |
| COc1cc(OC)cc(C(=O)c2ccc(O)cc2)c1 | 24.8 (≈ 96 µM) | 4 (≈ 15.5 µM) | inactive | 4.1 (≈ 15.9 µM) | inactive | inactive | inactive | 3.6 (≈ 13.9 µM) | 3 (≈ 11.6 µM) | 3.8 (≈ 14.7 µM) | inactive | inactive | 2.2 (≈ 8.52 µM) | MIC (Cryptococcus neoformans [18]): inactive; MIC (Enterococcus faecalis [4]): inactive; MIC (Micrococcus luteus [7]): inactive; MIC (Neisseria gonorrhoeae [22]): 64 µg/mL (≈ 248 µM); MIC (Streptococcus pneumoniae [21]): 64 µg/mL (≈ 248 µM) |
| Oc1ccc(/C=C/c2cc(O)cc(O)c2)cc1 [RESVERATROL] | 4.49 (≈ 19.7 µM) |  |  |  |  |  |  |  |  |  |  |  |  | MIC (Neisseria gonorrhoeae [20]): 16 µg/mL (≈ 70.1 µM) |
| Oc1ccc(/C=C\c2cc(O)cc(O)c2)cc1 [CIS-RESVERATROL] | 24.4 (≈ 107 µM) | 15.5 (≈ 67.9 µM) |  | 10.2 (≈ 44.7 µM) |  |  |  | 22 (≈ 96.4 µM) | 13.2 (≈ 57.8 µM) | 5 (≈ 21.9 µM) |  |  | 14.8 (≈ 64.8 µM) |  |
